Measured values taken from ChEMBL document CHEMBL1144296, “3,4-Dihydro-2H-benzoxazinones are 5-HT(1A) receptor antagonists with potent 5-HT reuptake inhibitory activity” (Bioorg Med Chem Lett, 2005).

What was measured:
[1] = molecular target: Sodium-dependent serotonin transporter (Rattus norvegicus, UniProt P31652); assay: Mean negative logarithim of binding affinity was measured for the rat serotonin transporter; n>/=3
[2] = molecular target: T1, 5-hydroxytryptamine receptor 1A (Homo sapiens) (UniProt P08908); assay: Mean intrinsic activity was measured for the human 5-hydroxytryptamine 1A receptor; n=3
T1 sequence (whole entry): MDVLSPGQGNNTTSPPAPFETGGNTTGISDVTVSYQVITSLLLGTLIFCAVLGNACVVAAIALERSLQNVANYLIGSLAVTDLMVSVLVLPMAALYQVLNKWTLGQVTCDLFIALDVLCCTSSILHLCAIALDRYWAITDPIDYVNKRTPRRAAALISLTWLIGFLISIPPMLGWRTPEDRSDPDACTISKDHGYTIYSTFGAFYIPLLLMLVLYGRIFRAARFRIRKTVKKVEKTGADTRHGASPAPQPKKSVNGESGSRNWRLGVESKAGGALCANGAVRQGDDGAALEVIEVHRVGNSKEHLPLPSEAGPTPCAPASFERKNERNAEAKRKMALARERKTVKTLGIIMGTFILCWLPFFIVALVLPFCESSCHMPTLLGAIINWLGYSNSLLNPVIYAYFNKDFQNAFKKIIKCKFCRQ
In short: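 [35S]-GTPγS binding in HEK293 cells expressing the human 5-HT1A receptor. Intrinsic activity is the mean of three experiments, each within 0.1 of the mean.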

[3] = molecular target: T2, 5-hydroxytryptamine receptor 1A (Homo sapiens, UniProt P08908); assay: Mean negative logarithim of binding affinity was measured for the human 5-hydroxytryptamine 1A receptor; n>/=3
T2 sequence (P08908 whole entry): T1 sequence (whole entry)

[4] = molecular target: Beta-2 adrenergic receptor (Homo sapiens, UniProt P07550); assay: Binding affinity for human beta-2 adrenergic receptor by displacing [125I]iodocyanopindolol expressed in hamster CHO cells; assay type: cell-based
Beta-2 adrenergic receptor, sequence (P07550 whole entry): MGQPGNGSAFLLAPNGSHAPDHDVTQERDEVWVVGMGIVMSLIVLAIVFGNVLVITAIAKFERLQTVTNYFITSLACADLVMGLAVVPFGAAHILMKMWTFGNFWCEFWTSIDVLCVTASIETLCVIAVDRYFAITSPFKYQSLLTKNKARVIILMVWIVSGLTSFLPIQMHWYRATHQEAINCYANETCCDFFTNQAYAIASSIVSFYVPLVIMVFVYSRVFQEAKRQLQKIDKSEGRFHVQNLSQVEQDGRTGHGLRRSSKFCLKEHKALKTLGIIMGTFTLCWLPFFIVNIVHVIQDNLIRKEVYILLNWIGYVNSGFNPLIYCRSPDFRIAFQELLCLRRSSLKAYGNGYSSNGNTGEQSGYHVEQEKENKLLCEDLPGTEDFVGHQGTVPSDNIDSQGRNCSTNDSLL

Sodium-dependent serotonin transporter, sequence (P31652 whole entry): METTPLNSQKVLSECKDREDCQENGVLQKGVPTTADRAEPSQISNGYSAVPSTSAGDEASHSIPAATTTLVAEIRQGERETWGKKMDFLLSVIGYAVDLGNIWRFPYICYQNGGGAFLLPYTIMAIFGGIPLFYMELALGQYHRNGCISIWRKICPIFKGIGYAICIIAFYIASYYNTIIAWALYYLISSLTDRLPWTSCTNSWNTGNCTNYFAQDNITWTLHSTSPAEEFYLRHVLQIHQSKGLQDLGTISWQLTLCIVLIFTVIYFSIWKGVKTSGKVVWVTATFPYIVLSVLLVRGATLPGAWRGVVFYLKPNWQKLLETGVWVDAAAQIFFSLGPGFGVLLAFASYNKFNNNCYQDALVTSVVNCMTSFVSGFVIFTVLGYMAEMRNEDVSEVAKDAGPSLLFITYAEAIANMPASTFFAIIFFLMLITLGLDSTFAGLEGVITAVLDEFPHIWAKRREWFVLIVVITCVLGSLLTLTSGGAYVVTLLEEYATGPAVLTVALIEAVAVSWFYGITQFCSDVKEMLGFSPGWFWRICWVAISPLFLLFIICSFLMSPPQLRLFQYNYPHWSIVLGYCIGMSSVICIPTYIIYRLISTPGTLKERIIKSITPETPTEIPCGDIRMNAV

| Ki [1] [nM] | IA [2] | Ki [3] [nM] | SMILES | Ki [4] [nM] |
| --- | --- | --- | --- | --- |
| 100 | 0.4 | 2.51 | O=C1COc2ccc(OC3CCN(CCOc4cccc5ccccc45)CC3)cc2N1 | – |
| 79.4 | 0.3 | 1.58 | O=C1COc2ccc(OCC3CCCN(CCOc4cccc5ncccc45)C3)cc2N1 (stereo not given) | – |
| 50.1 | 0.3 | 1.26 | O=C1COc2ccc(OCC3CCN(CCOc4cccc5ncccc45)C3)cc2N1 (stereo not given) | – |
| – | 0.2 | – | Cc1ccc2c(OCCN3CCC(Cc4ccc5c(c4)NC(=O)CO5)CC3)cccc2n1 | – |
| 50.1 | 0.8 | 7.94 | O=C1COc2ccc(OC3CCN(CCOc4nccc5ccccc45)CC3)cc2N1 | – |
| 39.8 | 0.5 | 6.31 | O=C1COc2ccc(OC3CCN(CCOc4cccc5cccnc45)CC3)cc2N1 | – |
| 5.01 | 0.2 | 3.98 | O=C1COc2ccc(OC3CCN(CCOc4cccc5[nH]ccc45)CC3)cc2N1 | – |
| 31.6 | 0.1 | 12.6 | O=C1COc2ccc(OC3CCN(CCOc4cccc5ncccc45)CC3)cc2N1 | – |
| 7.94 | 0.3 | 1.58 | N#Cc1cc2c(OCCN3CCC(Oc4ccc5c(c4)NC(=O)CO5)CC3)cccc2[nH]1 | – |
| 6.31 | 0.2 | 1.26 | O=C1COc2ccc(CC3CCN(CCOc4cccc5ncccc45)CC3)cc2N1 | – |
| – | – | 100 | O=C1COc2ccc(OC3CCN(CCOc4ccnc5ccccc45)CC3)cc2N1 | – |

Further lines, the compound ahead of its results:

| SMILES | Ki [1] [nM] | IA [2] | Ki [3] [nM] | Ki [4] [nM] |
| --- | --- | --- | --- | --- |
| CC(COc1ccc2c(c1)NC(=O)CO2)NCC(O)COc1cccc2[nH]ccc12 (stereo in doubt; 1d) [listing 1 of 2 here] | 316 | – | – | – |
| CC(COc1ccc2c(c1)NC(=O)CO2)NCC(O)COc1cccc2[nH]ccc12 (stereo in doubt; 1a) [listing 1 of 2 here] | 126 | – | – | – |
| CC(COc1ccc2c(c1)NC(=O)CO2)NCC(O)COc1cccc2[nH]ccc12 (stereo in doubt; 1c) [listing 1 of 2 here] | – | 0.3 | – | – |
| CC(COc1ccc2c(c1)NC(=O)CO2)NCC(O)COc1cccc2[nH]ccc12 (stereo in doubt; 1) [listing 1 of 2 here] | – | 0.3 | – | – |
| CC(COc1ccc2c(c1)NC(=O)CO2)NCC(O)COc1cccc2[nH]ccc12 (stereo in doubt; 1) [listing 2 of 2 here] | 50.1 | – | – | – |
| CC(COc1ccc2c(c1)NC(=O)CO2)NCC(O)COc1cccc2[nH]ccc12 (stereo in doubt; 1a) [listing 2 of 2 here] | – | 0.4 | – | – |
| CC(COc1ccc2c(c1)NC(=O)CO2)NCC(O)COc1cccc2[nH]ccc12 (stereo in doubt; 1b) | – | 0.3 | – | – |
| CC(COc1ccc2c(c1)NC(=O)CO2)NCC(O)COc1cccc2[nH]ccc12 (stereo in doubt; 1c) [listing 2 of 2 here] | 100 | – | – | – |
| O=C1COc2ccc(CN3CCN(CCOc4cccc5ncccc45)CC3)cc2N1 | 31.6 | 0.2 | 10 | – |
| O=C1COc2ccc(OCCNCCCOc3cccc4[nH]ccc34)cc2N1 | 79.4 | 0.6 | 1.58 | 1000 |
| CC(COc1ccc2c(c1)NC(=O)CO2)NCC(O)COc1cccc2[nH]ccc12 (stereo in doubt; 1d) [listing 2 of 2 here] | – | 0.2 | – | – |
